Consider 25 compounds from PubChem BioAssay AID463111 (Johns Hopkins Ion Channel Center, 2010).

Out of some 310,000 compounds screened, about 2,800 (0.9%) were called active.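 How the source made its calls: active means B-score of the integrated calcium signal more than 4 SD below the library mean, with starting fluorescence not abnormally high; inactive means the rest.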 Many of the other results were omitted from the sample, so actives are more common in it than they were.

The nature of the test: enhancers of RGS4 function in calcium signaling – cell-based, HEK293 M3R inducible RGS4, calcium flux, primary screen (AID 463111).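 On B-score: negative B-score means reduced calcium response which marks RGS4 activation or potentiation.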 Particulars: HEK293 M3R/inducible RGS4, carbachol calcium flux Fluo4, at 10 µM; active compounds read low. An outline of the steps: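 Material: Inducible-RGS4 HEK293 cells carrying M3 receptor; also added: carbachol at ECmax as muscarinic agonist stimulus; incubation: compound preincubation 20 min at room temperature before agonist; signal: Fluo4-AM (2 µM) calcium-flux fluorescence, kinetic read; measure: integrated calcium ratio converted to B score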
A general note: Calcium assays in cells follow changes in intracellular calcium, usually with a dye or a luminescent sensor.
On to `CN1CCN(/N=C/c2c[nH]c3ccccc23)CC1`, for which the B-score entry is “inactive”.

Take `O=C1CC(=O)N(Cc2ccccc2)C(=O)N1CCCCCCN1C(=O)CC(=O)N(Cc2ccccc2)C1=O`: the B-score result is “inactive”.

Regarding `CCOC(=O)C1(Cc2ccc(Cl)cc2)CCN(C(C)CCn2cccn2)CC1` (stereo not given), the B-score result is “inactive”.

As for `CCN(CC)P(=O)(Oc1cccc(C)c1)N(CC)CC`, the B-score entry is “inactive”.

Consider `Cc1cccc(-n2c(O)c(/C=N/N3CCOCC3)c(=O)[nH]c2=S)c1`, for which the B-score result was “inactive”.

On to `CCOc1ccc(C2SCC(=O)Nc3c2c(C)nn3C2CCOC(C)(C)C2)cc1` (stereo not given), for which the B-score entry is “inactive”.

Regarding `O=C(Cc1ccc(Cl)cc1)NCCN1CCN(C(=O)Cc2ccc(Cl)cc2)CC1`, the B-score entry was “inactive”.

`C=CC12CN(C)[C@@H]3C4CO[C@H](C[C@H]41)[C@]1(C(=O)Nc4ccccc41)[C@@H]32` (stereo not given in full): the B-score is -8.82 (active).

For the compound `Cc1cccc(OP(=O)(Oc2cccc(C)c2)OC(c2ccccc2)C(F)(F)F)c1` (stereo not given), the B-score is -7.67 (active).

As to `CCCCn1c(=O)c(C(=O)Nc2ccccc2Cl)c(O)c2ccccc21`, the B-score result was “inactive”.

Consider `CC(c1ccccc1)(c1ccccc1)c1ccncc1`, for which the B-score entry is “inactive”.

`O=C(O)CCn1cc(C=C2C(=O)NC(=S)NC2=O)c(-c2cccc(Br)c2)n1`: the B-score entry was “inactive”.

`COc1cc(-n2c(=S)[nH]c3ccc(C)cc3c2=O)c(Cl)cc1Cl`: the B-score entry was “inactive”.

As to `COc1cccc(CN2CCCC(C(=O)c3ccccc3SC)C2)c1O` (stereo not given), the B-score entry is “inactive”.

Take `COc1ccc(-c2nn(CCC#N)cc2C(=O)O)cc1`: the B-score entry is “inactive”.

As for `CCCCCn1c(=O)c(C(=O)NCc2ccccc2)c(O)c2ccccc21`, the B-score entry is “inactive”.

As to `Cc1ccsc1C(=O)C1CCCN(Cc2ccc(O)cc2)C1` (stereo not given), the B-score result was “inactive”.

For `CCC(C)n1c(O)c(/C=N/Nc2nc3c(c(=O)n(C)c(=O)n3C)n2C)c(=O)[nH]c1=S` (stereo not given), the B-score entry is “inactive”.

For the compound `COc1ccc(C(=O)C2CCCN(Cc3ccc(C)s3)C2)cc1OC` (stereo not given), the B-score entry is “inactive”.

As for `CCCCCn1c(=O)c(C(=O)Nc2c(C)n(C)n(-c3ccccc3)c2=O)c(O)c2ccccc21`, the B-score is -7.47 (active).

Regarding `Cc1ccc(CN2CCCC(C(=O)c3ccc4c(c3)OCO4)C2)cc1C` (stereo not given), the B-score is -7.27 (active).

As for `OC(Cn1c2ccccc2c2ccccc21)C[n+]1ccccc1` (stereo not given), the B-score result is “inactive”.

For the compound `O=C(Nc1cccc(OC(=O)N2CCCCC2)c1)N1CCOCC1`, the B-score result was “inactive”.

As to `CC(C)Oc1cccc(C(=O)C2CCCN(C3CCOCC3)C2)c1` (stereo not given), the B-score is -7.9 (active).

For `CCNc1nc2[nH]c(=O)c3c(c2s1)OC(N)=C(C#N)C3c1cccs1` (stereo not given), the B-score entry was “inactive”.
